Measurements published in ChEMBL document CHEMBL1142321, “Selection of a respiratory syncytial virus fusion inhibitor clinical candidate. 2. Discovery of a morpholinopropylaminobenzimidazole derivative (TMC353121)” (J Med Chem, 2008).
Values after ≈ are worked out from the molar mass of the structure shown. One block for each molecule: values may come before it.

Columns and labels:
[1] = tested on: Respiratory syncytial virus; assay: Inhibition of RSV by MTT assay; format: functional, organism-based; details: human respiratory syncytial virus
In short: (§1)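 HeLaM epithelial-like cells infected with RSV with or without a range of compound concentrations; viability read by MTT after 1 week incubation. OD measured spectrophotometrically and pEC50 derived. Virus, cell and cytotoxicity controls on every plate, reference compounds in every test; runs failing control criteria rejected.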

[2] = Cytotoxicity against human HeLaM cells by MTT assay; format: functional, M-HeLa
[3] = Half life in Sprague-Dawley rat lung; format: ADME, organism-based
[4] = tested on: Respiratory syncytial virus; assay: Antiviral activity against RSV R2LO replication in HeLa cells; format: functional, organism-based; details: for EC50: human respiratory syncytial virus, HeLa; in short: as §1
[5] = tested on: Respiratory syncytial virus; assay: Antiviral activity against RSV R6LO replication in HeLa cells; format: functional, organism-based; details: for EC50: human respiratory syncytial virus, HeLa; in short: as §1
[6] = tested on: Respiratory syncytial virus; assay: Antiviral activity in RSV infected cotton rat model assessed as log reduction of viral titer at 0.25 mg/mL by aerosol administration 1 hr prior to viral challenge; format: functional
In short: (§2)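 Single aerosol from an ultrasonic nebulizer for 1 h, given 1 h before RSV challenge; dose stated as drug concentration in the nebulizer reservoir. BALF collected by lung flushing with physiological water 4 days after challenge. Virus titre measured by plaque titration; log reduction calculated against untreated control animals.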

[7] = tested on: Respiratory syncytial virus; assay: Antiviral activity in RSV infected cotton rat model assessed as log reduction of viral titer at 1.25 mg/mL by aerosol administration 1 hr prior to viral challenge; format: functional; in short: as §2
[8] = tested on: Respiratory syncytial virus; assay: Antiviral activity in RSV infected cotton rat model assessed as log reduction of viral titer at 5 mg/mL by aerosol administration 1 hr prior to viral challenge; format: functional; in short: as §2
[9] = tested on: Respiratory syncytial virus; assay: Antiviral activity in RSV infected cotton rat model assessed as log reduction of viral titer at 20 mg/mL by aerosol administration 1 hr prior to viral challenge; format: functional; in short: as §2
[10] = tested on: Respiratory syncytial virus; assay: Antiviral activity in RSV infected cotton rat model assessed as log reduction of viral titer at 10 mg/kg, iv after 24 hrs of viral challenge; format: functional
In short: (§3)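 Cotton rats received a single iv dose at set times before (minus) or after (plus) RSV challenge. Day 4 after challenge, lungs flushed with physiological water and BALF virus titre measured by plaque titration. Log reduction calculated against untreated controls.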

[11] = tested on: Respiratory syncytial virus; assay: Antiviral activity in RSV infected cotton rat model assessed as log reduction of viral titer at 10 mg/kg, po 2 hrs prior to viral challenge; format: functional
In short: (§4)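 Cotton rats dosed once orally by gavage 2 h before RSV challenge. BALF obtained by lung lavage with physiological water 4 days after challenge, virus titred by plaque assay. Log reduction expressed versus untreated control animals.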

[12] = tested on: Respiratory syncytial virus; assay: Antiviral activity in RSV infected cotton rat model assessed as log reduction of viral titer at 40 mg/kg, po 2 hrs prior to viral challenge; format: functional; in short: as §4
[13] = AUC (0 to infinity) in Sprague-Dawley rat plasma at 2 mg/kg, iv; format: ADME, organism-based; set-up: time infinity, dose 2 mg/kg, route intravenous
[14] = Plasma clearance in Sprague-Dawley rat at 2 mg/kg, iv; format: ADME, organism-based; set-up: dose 2 mg/kg, route intravenous
[15] = Volume of distribution in Sprague-Dawley rat plasma at 2 mg/kg, iv; format: ADME, organism-based; set-up: dose 2 mg/kg, route intravenous
[16] = Half life in Sprague-Dawley rat plasma at 2 mg/kg, iv; format: ADME, organism-based; set-up: dose 2 mg/kg, route intravenous
[17] = Cmax in Sprague-Dawley rat plasma at 10 mg/kg, po; format: ADME, organism-based; set-up: dose 10 mg/kg, route oral
[18] = AUC (0 to infinity) in Sprague-Dawley rat plasma at 10 mg/kg, po; format: ADME, organism-based; set-up: time infinity, dose 10 mg/kg, route oral
[19] = Absolute bioavailability in Sprague-Dawley rat plasma at 10 mg/kg, po; format: ADME, organism-based
[20] = tested on: Respiratory syncytial virus; assay: Antiviral activity against RSV LO replication in HeLa cells; format: functional, organism-based; in short: as §1
[21] = tested on: Respiratory syncytial virus; assay: Antiviral activity against RSV Cl11 replication in HeLa cells; format: functional, organism-based; details: for EC50: human respiratory syncytial virus, HeLa; in short: as §1
[22] = tested on: Respiratory syncytial virus; assay: Antiviral activity against RSV CI57 replication in HeLa cells; format: functional, organism-based; details: for EC50: human respiratory syncytial virus, HeLa; in short: as §1
[23] = tested on: Respiratory syncytial virus; assay: Antiviral activity against RSV CI41 replication in HeLa cells; format: functional, organism-based; details: for EC50: human respiratory syncytial virus, HeLa; in short: as §1
[24] = tested on: Respiratory syncytial virus; assay: Antiviral activity against RSV CI42 replication in HeLa cells; format: functional, organism-based; details: for EC50: human respiratory syncytial virus, HeLa; in short: as §1
[25] = tested on: Respiratory syncytial virus; assay: Antiviral activity against RSV R1LO replication in HeLa cells; format: functional, organism-based; details: for EC50: human respiratory syncytial virus, HeLa; in short: as §1
[26] = tested on: Respiratory syncytial virus; assay: Antiviral activity in RSV infected cotton rat model assessed as log reduction of viral titer at 2 mg/kg, iv 5 mins prior to viral challenge; format: functional; in short: as §3
[27] = tested on: Respiratory syncytial virus; assay: Antiviral activity in RSV infected cotton rat model assessed as log reduction of viral titer at 10 mg/kg, iv 96 hrs prior to viral challenge; format: functional; in short: as §3
[28] = tested on: Respiratory syncytial virus; assay: Antiviral activity in RSV infected cotton rat model assessed as log reduction of viral titer at 10 mg/kg, iv 72 hrs prior to viral challenge; format: functional; in short: as §3
[29] = tested on: Respiratory syncytial virus; assay: Antiviral activity in RSV infected cotton rat model assessed as log reduction of viral titer at 10 mg/kg, iv 48 hrs prior to viral challenge; format: functional; in short: as §3
[30] = tested on: Respiratory syncytial virus; assay: Antiviral activity in RSV infected cotton rat model assessed as log reduction of viral titer at 10 mg/kg, iv 24 hrs prior to viral challenge; format: functional; in short: as §3
[31] = tested on: Respiratory syncytial virus; assay: Antiviral activity in RSV infected cotton rat model assessed as log reduction of viral titer at 10 mg/kg, iv 4 hrs prior to viral challenge; format: functional; in short: as §3
[32] = tested on: Respiratory syncytial virus; assay: Antiviral activity in RSV infected cotton rat model assessed as log reduction of viral titer at 10 mg/kg, iv 1 hrs prior to viral challenge; format: functional; in short: as §3
[33] = tested on: Respiratory syncytial virus; assay: Antiviral activity in RSV infected cotton rat model assessed as log reduction of viral titer at 10 mg/kg, iv 5 mins prior to viral challenge; format: functional; in short: as §3
[34] = tested on: Respiratory syncytial virus; assay: Antiviral activity in RSV infected cotton rat model assessed as log reduction of viral titer at 10 mg/kg, iv after 3 hrs of viral challenge; format: functional; in short: as §3

half-life [3]: 20.1 h
Compound: Cc1ccc(O)c(Cn2c(NCCCN3CCOCC3)nc3ccc(CNc4ccccc4CCO)cc32)n1
EC50 [1]: 0.794 nM | pCC50 [2]: 4.7

half-life [3]: 84.9 h
Compound: Cc1cc(C)cc(NCc2ccc3nc(NC4CCN(CCO)CC4)n(Cc4nc(C)ccc4O)c3c2)c1
EC50 [1]: 1.58 nM | pCC50 [2]: 4.5

Compound: Cc1cccc(CCc2ccc3nc(NC4CCN(C)CC4)n(Cc4nc(C)ccc4O)c3c2)c1
EC50 [1]: 20 nM | pCC50 [2]: 5.9

half-life [3]: 10.4 h
Compound: Cc1cc(C)cc(N(CCCC(N)=O)Cc2ccc3nc(NCCCN4CCOCC4)n(Cc4nc(C)ccc4O)c3c2)c1
EC50 [1]: 0.251 nM | pCC50 [2]: 4.7

pEC90 [4]: <4 | EC50 ([4]; read-out: EC50): 280 ng/mL | EC50 ([4]; read-out: Log EC50 (converted)): 501 nM | pEC90 [5]: <6.7 | EC50 ([5]; read-out: EC50): 0.04 ng/mL | EC50 ([5]; read-out: Log EC50 (converted)): 0.0794 nM | AUC(0-inf) [13]: 354 ng·h/mL | clearance [14]: 90 mL/min/kg | Vd [15]: 79.3 L/kg | half-life [16]: 10.3 h | Cmax [17]: 47.3 ng/mL | AUC(0-inf) [18]: 246 ng·h/mL | bioavailability [19]: 14% | half-life [3]: 25.1 h | pEC90 [20]: 9.6 | EC50 ([20]; human respiratory syncytial virus, HeLa): 0.07 ng/mL (≈ 0.000125 µM) | pEC90 [21]: 10 | EC50 ([21]; read-out: EC50): 0.03 ng/mL | EC50 ([21]; read-out: Log EC50 (converted)): 0.0501 nM | pEC90 [22]: 9.8 | EC50 ([22]; read-out: EC50): 0.04 ng/mL | EC50 ([22]; read-out: Log EC50 (converted)): 0.0794 nM | pEC90 [23]: 10.1 | EC50 ([23]; read-out: EC50): 0.02 ng/mL | EC50 ([23]; read-out: Log EC50 (converted)): 0.0316 nM | pEC90 [24]: 10.1 | EC50 ([24]; read-out: EC50): 0.02 ng/mL | EC50 ([24]; read-out: Log EC50 (converted)): 0.0316 nM | pEC90 [25]: 7.5 | EC50 ([25]; read-out: EC50): 7.03 ng/mL | EC50 ([25]; read-out: Log EC50 (converted)): 12.6 nM
Compound: Cc1ccc(CCCO)c(NCc2ccc3nc(NCCCN4CCOCC4)n(Cc4nc(C)ccc4O)c3c2)c1
Activity [6]: 0.6 | Activity [7]: 1 | Activity [8]: 1.5 | Activity [9]: 1.6 | Activity [10]: 0.2 | Activity [11]: 0.4 | Activity [12]: 0.8 | pCC50 [2]: 5.1 | CC50 ([2]; Homo sapiens, M-HeLa): 4440 ng/mL (≈ 7.94 µM) | Activity [26]: 0.4 | Activity [27]: 0.2 | Activity [28]: 0.4 | Activity [29]: 0.3 | Activity [30]: 0.5 | Activity [31]: 0.9 | Activity [32]: 0.9 | Activity [33]: 1.2 | Activity [34]: 0.5

Compound: Cc1ccc(O)c(Cn2c(NC3CCN(C)CC3)nc3ccc(CN(C)c4ccccc4)cc32)n1
EC50 [1]: 39.8 nM | pCC50 [2]: 5.2

Compound: Cc1cc(C)cc(NCc2ccc3nc(NCCc4ccccc4)n(Cc4nc(C)ccc4O)c3c2)c1
EC50 [1]: > 100000 nM | pCC50 [2]: 4.4

Compound: Cc1cccc(/C=C/c2ccc3nc(NC4CCN(CCN)CC4)n(Cc4nc(C)ccc4O)c3c2)c1
EC50 [1]: 3.16 nM | pCC50 [2]: 5.1

Compound: Cc1cc(C)cc(NCc2ccc3nc(NCCCN4CCN(C)CC4)n(Cc4nc(C)ccc4O)c3c2)c1
EC50 [1]: 3.98 nM | pCC50 [2]: 5

Compound: Cc1cccc(NCc2ccc3nc(NCCCN4CCOCC4)n(Cc4nc(C)ccc4O)c3c2)c1
EC50 [1]: 2.51 nM | pCC50 [2]: 4.9

Compound: Cc1cccc(CNc2ccc3nc(NC4CCN(C)CC4)n(Cc4nc(C)ccc4O)c3c2)c1
EC50 [1]: 15.8 nM | pCC50 [2]: 4.8

Compound: Cc1ccc(O)c(Cn2c(NC3CCN(C)CC3)nc3ccc(C(O)c4ccccc4)cc32)n1 (stereo not drawn)
EC50 [1]: 158 nM | pCC50 [2]: <4

Compound: Cc1cccc(SCc2ccc3nc(NC4CCN(C)CC4)n(Cc4nc(C)ccc4O)c3c2)c1
EC50 [1]: 251 nM | pCC50 [2]: 4.4

half-life [3]: 13.7 h
Compound: Cc1cc(C)cc(NCc2ccc3nc(NCCCN4CCOCC4)n(Cc4nc(C)ccc4O)c3c2)c1
EC50 [1]: 1 nM | pCC50 [2]: 5

Compound: Cc1ccc(O)c(Cn2c(NC3CCN(C)CC3)nc3ccc(CN(CCO)c4ccccc4)cc32)n1
EC50 [1]: 3.16 nM | pCC50 [2]: <4

Compound: Cc1ccc(O)c(Cn2c(NC3CCN(CCN)CC3)nc3c(C)cccc32)n1 [JNJ 2408068]
EC50 [1]: 0.251 nM | pCC50 [2]: <4
